Laboratory results published in ChEMBL document CHEMBL1649115, “Enhanced susceptibility to antifungal oligopeptides in yeast strains overexpressing ABC multidrug efflux pumps” (Antimicrob Agents Chemother, 2008).
≈ marks a conversion by molar mass, not a printed value. Non-standard residues stand in square brackets, D forms with d. Residues, ends and D or L forms follow the SMILES beside them. Phe(3-F) = N[C@@H](Cc1cccc(F)c1)C(=O)O

Columns and labels:
Saccharomyces cerevisiae [1] = assay: Antifungal activity against Saccharomyces cerevisiae ADCDR1 expressing Candida albicans CDR1 efflux pump in YNPG-proline medium after 24 hrs by microdilution method; format: functional; settings: ADCDR1, 24 h
Saccharomyces cerevisiae [2] = assay: Drug uptake in Saccharomyces cerevisiae ADMDR1 at 50 uM pretreated for 10 mins measured after 60 mins by fluorescamine staining in presence of fluconazole; settings: in vivo, 1 h
Candida albicans [3] = assay: Antifungal activity against wild type Candida albicans 10261 in RPMI-1640 buffered medium after 24 hrs by microdilution method; format: functional; settings: Candida albicans, 10261, 24 h; read-out: MIC
How it was run: (§1)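 C. albicans cells were grown in 2% glucose, 1% yeast extract, 1% Bacto peptone medium before testing. […] CARE-2 fingerprinting confirmed that each pair is a single strain.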

Saccharomyces cerevisiae [4] = assay: Drug uptake in Saccharomyces cerevisiae AD12345678 at 200 uM pretreated for 10 mins measured after 60 mins by fluorescamine staining; format: ADME, organism-based; settings: in vivo, 1 h
Saccharomyces cerevisiae [5] = assay: Drug uptake in Saccharomyces cerevisiae ADCDR1 at 200 uM pretreated for 10 mins measured after 60 mins by fluorescamine staining in presence of fluconazole; format: ADME, organism-based; settings: in vivo, 1 h
Saccharomyces cerevisiae [6] = assay: Antifungal activity against Saccharomyces cerevisiae ADMDR1 expressing Candida albicans MDR1 efflux pump in YNPG-proline medium after 24 hrs by microdilution method; format: functional; settings: ADMDR1, 24 h
Candida albicans [7] = assay: Prodrug stability in fluconazole sensitive Candida albicans isolate Gu4 assessed as compound cleavage rate measured per mg of protein; format: ADME, organism-based; settings: in vivo
How it was run: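 Oligopeptides were incubated with cell extracts of the yeast cells, and their hydrolytic enzymes cleaved them. The amino acids released were quantified by the Cd-ninhydrin method.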

Saccharomyces cerevisiae [8] = assay: Drug uptake in Saccharomyces cerevisiae ADCDR1 expressing Candida albicans CDR1 efflux pump at 200 uM pretreated for 10 mins measured after 60 mins by fluorescamine staining; format: ADME, organism-based; settings: in vivo, 1 h
Candida albicans [9] = assay: Antifungal activity against fluconazole sensitive Candida albicans isolate Gu4 in RPMI-1640 buffered medium after 24 hrs by microdilution method; format: functional; settings: Candida albicans, isolate Gu4, 24 h; read-out: MIC; how it was run: as §1
Candida albicans [10] = assay: Prodrug stability in fluconazole sensitive Candida albicans isolate B3 assessed as compound cleavage rate measured per mg of protein; format: ADME, organism-based; settings: in vivo
Saccharomyces cerevisiae [11] = assay: Antifungal activity against Saccharomyces cerevisiae ADCDR2 expressing Candida albicans CDR2 efflux pump in YNPG-proline medium after 24 hrs by microdilution method; format: functional; settings: ADCDR2, 24 h
Saccharomyces cerevisiae [12] = assay: Antifungal activity against wild type Saccharomyces cerevisiae ATCC 9763 in YNPG-proline medium after 24 hrs by microdilution method; format: functional; settings: ATCC 9763, 24 h
Saccharomyces cerevisiae [13] = assay: Antifungal activity against Saccharomyces cerevisiae AD12345678 in YNPG-proline medium after 24 hrs by microdilution method; format: functional; settings: AD12345678, 24 h
Saccharomyces cerevisiae [14] = assay: Prodrug stability in Saccharomyces cerevisiae ADCDR1 expressing Candida albicans CDR1 efflux pump assessed as compound cleavage rate measured per mg of protein; format: ADME, organism-based; settings: in vivo
Saccharomyces cerevisiae [15] = assay: Prodrug stability in wild type Saccharomyces cerevisiae ATCC 9763 assessed as compound cleavage rate measured per mg of protein; format: ADME, organism-based; settings: in vivo
Saccharomyces cerevisiae [16] = assay: Drug uptake in Saccharomyces cerevisiae AD12345678 at 200 uM pretreated for 10 mins measured after 60 mins by fluorescamine staining in presence of fluconazole; format: ADME, organism-based; settings: in vivo, 1 h
Saccharomyces cerevisiae [17] = assay: Prodrug stability in Saccharomyces cerevisiae AD12345678 assessed as compound cleavage rate measured per mg of protein; format: ADME, organism-based; settings: in vivo
Candida albicans [18] = assay: Antifungal activity against fluconazole resistant Candida albicans isolate Gu5 overexpressing CDR1 and CDR2 in RPMI-1640 buffered medium after 24 hrs by microdilution method; format: functional; settings: isolate Gu5, 24 h
How it was run: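 C. albicans cells were grown in 2% glucose, 1% yeast extract, 1% Bacto peptone medium before testing. CARE-2 fingerprinting confirmed that each pair is a single strain.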

Candida albicans [19] = assay: Antifungal activity against fluconazole sensitive Candida albicans isolate B3 in RPMI-1640 buffered medium after 24 hrs by microdilution method; format: functional; settings: Candida albicans, isolate B3, 24 h; read-out: MIC; how it was run: as §1
Saccharomyces cerevisiae [20] = assay: Drug uptake in Saccharomyces cerevisiae ADCDR2 at 200 uM pretreated for 10 mins measured after 60 mins by fluorescamine staining in presence of fluconazole; format: ADME, organism-based; settings: in vivo, 1 h
Candida albicans [21] = assay: Antifungal activity against fluconazole resistant Candida albicans isolate B4 overexpressing MDR1 in RPMI-1640 buffered medium after 24 hrs by microdilution method; format: functional; settings: Candida albicans, isolate B4, 24 h; read-out: MIC; how it was run: as §1
Saccharomyces cerevisiae [22] = assay: Drug uptake in Saccharomyces cerevisiae ADMDR1 expressing Candida albicans MDR1 efflux pump at 200 uM pretreated for 10 mins measured after 60 mins by fluorescamine staining; format: ADME, organism-based; settings: in vivo, 1 h
Candida albicans [23] = assay: Prodrug stability in wild type Candida albicans 10261 assessed as compound cleavage rate measured per mg of protein; format: ADME, organism-based; settings: in vivo
Saccharomyces cerevisiae [24] = assay: Prodrug stability in Saccharomyces cerevisiae ADMDR1 expressing Candida albicans MDR1 efflux pump assessed as compound cleavage rate measured per mg of protein; format: ADME, organism-based; settings: in vivo
Saccharomyces cerevisiae [25] = assay: Prodrug stability in Saccharomyces cerevisiae ADCDR2 expressing Candida albicans CDR2 efflux pump assessed as compound cleavage rate measured per mg of protein; format: ADME, organism-based; settings: in vivo
Saccharomyces cerevisiae [26] = assay: Drug uptake in Saccharomyces cerevisiae ADCDR2 expressing Candida albicans CDR2 efflux pump at 200 uM pretreated for 10 mins measured after 60 mins by fluorescamine staining; format: ADME, organism-based; settings: in vivo, 1 h

SMILES	MIC (Saccharomyces cerevisiae [1]) [µg/mL]	Drug uptake (Saccharomyces cerevisiae [2]) [nmol/min/mg]	MIC (Candida albicans [3]) [µg/mL]	Drug uptake (Saccharomyces cerevisiae [4]) [nmol/min/mg]	Drug uptake (Saccharomyces cerevisiae [5]) [nmol/min/mg]	MIC (Saccharomyces cerevisiae [6]) [µg/mL]	Stability (Candida albicans [7]) [nmol/min]	Drug uptake (Saccharomyces cerevisiae [8]) [nmol/min/mg]	MIC (Candida albicans [9]) [µg/mL]	Stability (Candida albicans [10]) [nmol/min]	MIC (Saccharomyces cerevisiae [11]) [µg/mL]	MIC (Saccharomyces cerevisiae [12]) [µg/mL]	MIC (Saccharomyces cerevisiae [13]) [µg/mL]	Drug uptake (Saccharomyces cerevisiae [16]) [nmol/min/mg]	MIC (Candida albicans [18]) [µg/mL]	MIC (Candida albicans [19]) [µg/mL]	Drug uptake (Saccharomyces cerevisiae [20]) [nmol/min/mg]	MIC (Candida albicans [21]) [µg/mL]	Drug uptake (Saccharomyces cerevisiae [22]) [nmol/min/mg]	Drug uptake (Saccharomyces cerevisiae [26]) [nmol/min/mg]	further results
CC(C)C[C@H](N)C(=O)N[C@@H](Cc1cccc(F)c1)C(=O)O (H-Leu-[Phe(3-F)]-OH)	8 (≈ 27 µM)	0.87	64 (≈ 216 µM)	0.79	1.82	256 (≈ 864 µM)	20	1.95	128 (≈ 432 µM)	20	4 (≈ 13.5 µM)	256 (≈ 864 µM)	256 (≈ 864 µM)	0.79	8 (≈ 27 µM)	64 (≈ 216 µM)	2.23	64 (≈ 216 µM)	0.84	2.37	Stability (Saccharomyces cerevisiae [14]): 14 nmol/min; Stability (Saccharomyces cerevisiae [15]): 14 nmol/min; Stability (Saccharomyces cerevisiae [17]): 14 nmol/min; Stability (Candida albicans [23]): 20 nmol/min; Stability (Saccharomyces cerevisiae [24]): 14 nmol/min; Stability (Saccharomyces cerevisiae [25]): 14 nmol/min
C[C@H](N)C(=O)N[C@@H](C)C(=O)O (H-Ala-Ala-OH)	–	2.61	–	2.58	4.2	–	–	4.46	–	–	–	–	–	2.55	–	–	3.94	–	2.59	4.08	–
C[C@@H]([C@H](N)C(=O)N[C@H](C(=O)O)[C@H]1O[C@@H](n2ccc(=O)[nH]c2=O)[C@H](O)[C@@H]1O)[C@H](O)c1ccc(O)cn1 [NIKKOMYCIN]	16 (≈ 32.3 µM)	0.34	32 (≈ 64.6 µM)	0.33	0.98	128 (≈ 258 µM)	0.3	1.08	16 (≈ 32.3 µM)	0.3	16 (≈ 32.3 µM)	128 (≈ 258 µM)	128 (≈ 258 µM)	0.32	4 (≈ 8.07 µM)	8 (≈ 16.1 µM)	0.88	8 (≈ 16.1 µM)	0.32	0.97	Stability (Candida albicans [23]): 0.3 nmol/min
